Measured values: ChEMBL document CHEMBL4118248, “Small Molecule Proprotein Convertase Subtilisin/Kexin Type 9 (PCSK9) Inhibitors: Hit to Lead Optimization of Systemic Agents” (J Med Chem, 2018)

Tests used:
Rattus norvegicus [1] = assay: Toxicity in Crl:CD(SD) rat assessed as decrease in basophils at 50 mg/kg/day, po daily via gavage for 14 days measured on day 15 post last dose relative to control; type: organism-based; parameters: scale not given: the % may be the effect or the level left; settings: in vivo, 336 h
Rattus norvegicus [2] = assay: Toxicity in Crl:CD(SD) rat assessed as decrease in cytotoxic T cells at 50 mg/kg/day, po daily via gavage for 14 days measured on day 15 post last dose relative to control; type: organism-based; parameters: scale not given: the % may be the effect or the level left; settings: in vivo, 336 h
[3] = Intrinsic clearance in human liver microsomes; type: ADME, microsome; settings: read-out: CLH
Rattus norvegicus [4] = assay: Toxicity in Crl:CD(SD) rat assessed as single cell necrosis in crypt cells in ileum at 50 mg/kg/day, po daily via gavage for 14 days measured on day 15 post last dose; type: organism-based; settings: in vivo, 336 h
Rattus norvegicus [5] = assay: Toxicity in Crl:CD(SD) rat assessed as decrease in eosinophils at 50 mg/kg/day, po daily via gavage for 14 days measured on day 15 post last dose relative to control; type: organism-based; parameters: scale not given: the % may be the effect or the level left; settings: in vivo, 336 h
Rattus norvegicus [6] = assay: Toxicity in Crl:CD(SD) rat assessed as decrease in WBC at 50 mg/kg/day, po daily via gavage for 14 days measured on day 15 post last dose relative to control; type: organism-based; parameters: scale not given: the % may be the effect or the level left; settings: in vivo, 336 h
Rattus norvegicus [7] = assay: Toxicity in Crl:CD(SD) rat assessed as discolored/mottled liver at 50 mg/kg/day, po daily via gavage for 14 days measured on day 15 post last dose; type: organism-based; settings: in vivo, 336 h
How it was run: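 Male rats, 5 per group, given vehicle or compound at 50 mg/kg/day by oral gavage for 14 days. Mortality, clinical signs and hematology monitored throughout. Necropsy on day 15 with microscopy of bone marrow, ileum, duodenum, jejunum and liver. Toxicokinetics at 1, 3, 6 and 24 h post-dose on day 14.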

[8] = Total Cmax in Crl:CD(SD) rat at 15 mg/kg/day, po daily via gavage for 14 days measured on day 14 post last dose up to 24 hrs; type: ADME, organism-based; parameters: dose 15 mg/kg/day, route oral; settings: in vivo
[9] = Intrinsic clearance in rat liver microsomes; type: ADME, microsome; settings: read-out: CLH
Cytochrome P450 2D6 = Cytochrome P450 2D6 (Homo sapiens, UniProt P10635); assay: Inhibition of CYP2D6 (unknown origin); type: ADME
Cytochrome P450 2D6, sequence (P10635 whole entry): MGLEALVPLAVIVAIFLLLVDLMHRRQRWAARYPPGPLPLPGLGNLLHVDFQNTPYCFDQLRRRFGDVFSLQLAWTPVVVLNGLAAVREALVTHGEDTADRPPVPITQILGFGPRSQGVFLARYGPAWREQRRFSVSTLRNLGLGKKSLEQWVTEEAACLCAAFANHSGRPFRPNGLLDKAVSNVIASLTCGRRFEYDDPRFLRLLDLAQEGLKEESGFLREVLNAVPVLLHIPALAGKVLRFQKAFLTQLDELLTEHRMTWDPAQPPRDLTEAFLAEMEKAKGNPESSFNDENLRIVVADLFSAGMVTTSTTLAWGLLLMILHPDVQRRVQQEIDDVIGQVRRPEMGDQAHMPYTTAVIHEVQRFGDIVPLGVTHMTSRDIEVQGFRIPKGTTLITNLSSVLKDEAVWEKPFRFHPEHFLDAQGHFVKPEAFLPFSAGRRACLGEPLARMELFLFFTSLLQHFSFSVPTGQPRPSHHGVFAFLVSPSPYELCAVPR
How it was run: (§1)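 Inhibition of CYP1A2, 2D6, 2C9 and 3A4 reported as IC50, or as percent inhibition at 3 µM.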

Rattus norvegicus [10] = assay: Toxicity in Crl:CD(SD) rat assessed as decrease in lymphocytes at 50 mg/kg/day, po daily via gavage for 14 days measured on day 15 post last dose relative to control; type: organism-based; parameters: scale not given: the % may be the effect or the level left; settings: in vivo, 336 h
[11] = Fraction unbound in rat plasma; type: ADME, cell-free
How it was run: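 Unbound fraction measured in rat plasma.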

Cytochrome P450 1A2 = target: T1, Cytochrome P450 1A2 (Homo sapiens, UniProt P05177); assay: Inhibition of CYP1A2 (unknown origin); type: ADME; how it was run: as §1
T1 sequence (P05177 whole entry): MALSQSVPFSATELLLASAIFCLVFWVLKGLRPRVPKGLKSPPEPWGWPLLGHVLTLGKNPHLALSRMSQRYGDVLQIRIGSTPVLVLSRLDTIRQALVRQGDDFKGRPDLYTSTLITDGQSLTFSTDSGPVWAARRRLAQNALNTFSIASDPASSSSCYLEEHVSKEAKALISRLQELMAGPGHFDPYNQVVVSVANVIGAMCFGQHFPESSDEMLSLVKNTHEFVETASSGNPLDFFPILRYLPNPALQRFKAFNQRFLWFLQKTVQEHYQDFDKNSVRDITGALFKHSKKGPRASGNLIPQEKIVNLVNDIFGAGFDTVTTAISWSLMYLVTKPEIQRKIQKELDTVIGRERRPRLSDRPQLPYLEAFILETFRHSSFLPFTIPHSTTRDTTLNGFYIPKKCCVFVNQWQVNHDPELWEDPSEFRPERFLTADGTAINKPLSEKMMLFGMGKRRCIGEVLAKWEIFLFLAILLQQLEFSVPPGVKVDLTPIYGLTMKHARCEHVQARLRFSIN

IEC-6 = assay: Cytotoxicity against rat IEC-6 cells assessed as reduction in cell viability after 3 days by CellTiter-Glo assay; type: cell-based; settings: IEC-6, 72 h
How it was run: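 Rat intestinal epithelial IEC-6 cells; viability read by CellTiter-Glo ATP luminescence.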

[12] = Cytotoxicity against human CD34-positive hematopoietic progenitor cells assessed as reduction in cell viability after 72 hrs by CellTiter-Glo assay; type: cell-based
[13] = Total plasma concentration in Crl:CD(SD) rat at 15 mg/kg/day, po daily via gavage for 14 days measured on day 14 post last dose up to 24 hrs; type: ADME, organism-based; settings: in vivo
[14] = Permeability from apical to basolateral side in MDCK cells harboring MDR1; type: ADME, cell-based, Canis lupus familiaris; settings: dog, read-out: permeability
How it was run: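 Bidirectional permeability across MDR1-transfected MDCK monolayers, apical-to-basolateral and basolateral-to-apical; Papp reported in 10^-6 cm/s.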

Rattus norvegicus [15] = assay: Toxicity in Crl:CD(SD) rat assessed as decrease in B cells at 50 mg/kg/day, po daily via gavage for 14 days measured on day 15 post last dose relative to control; type: organism-based; parameters: scale not given: the % may be the effect or the level left; settings: in vivo, 336 h
[16] = Apparent permeability in RRCK cells; type: ADME, cell-based, Canis lupus familiaris, MDCKII-LE; settings: dog, MDCK
How it was run: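 Passive permeability measured in RRCK cells, a modified Madin-Darby canine kidney line; Papp reported in 10^-6 cm/s.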

Rattus norvegicus [17] = assay: Toxicity in Crl:CD(SD) rat at 5 to 15 mg/kg/day, po daily via gavage for 14 days measured on day 15 post last dose; type: organism-based; settings: in vivo, 336 h
Rattus norvegicus [18] = assay: Toxicity in Crl:CD(SD) rat assessed as decrease in absolute maturing erythroid cells at 50 mg/kg/day, po daily via gavage for 14 days measured on day 15 post last dose relative to control; type: organism-based; parameters: scale not given: the % may be the effect or the level left; settings: in vivo, 336 h
[19] = Lipophilicity, log D of the compound by shake flask method; type: physicochemical; settings: octanol/water
How it was run: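 LogD measured by the shake-flask method.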

Rattus norvegicus [20] = assay: Reduction in LDL cholesterol level in Crl:CD(SD) rat at 50 mg/kg/day, po daily via gavage for 14 days measured on day 15 post last dose relative to control; type: functional; parameters: scale not given: the % may be the effect or the level left
Rattus norvegicus [21] = assay: Toxicity in Crl:CD(SD) rat assessed as decrease in helper T cells at 50 mg/kg/day, po daily via gavage for 14 days measured on day 15 post last dose relative to control; type: organism-based; parameters: scale not given: the % may be the effect or the level left; settings: in vivo, 336 h
Rattus norvegicus [22] = assay: Toxicity in Crl:CD(SD) rat assessed as decrease in proliferating erythroid cells at 50 mg/kg/day, po daily via gavage for 14 days measured on day 15 post last dose relative to control; type: organism-based; parameters: scale not given: the % may be the effect or the level left; settings: in vivo, 336 h
Cytochrome P450 3A4 = Cytochrome P450 3A4 (Homo sapiens, UniProt P08684); assay: Inhibition of CYP3A4 (unknown origin); type: ADME; how it was run: as §1
Cytochrome P450 3A4, sequence (P08684 whole entry): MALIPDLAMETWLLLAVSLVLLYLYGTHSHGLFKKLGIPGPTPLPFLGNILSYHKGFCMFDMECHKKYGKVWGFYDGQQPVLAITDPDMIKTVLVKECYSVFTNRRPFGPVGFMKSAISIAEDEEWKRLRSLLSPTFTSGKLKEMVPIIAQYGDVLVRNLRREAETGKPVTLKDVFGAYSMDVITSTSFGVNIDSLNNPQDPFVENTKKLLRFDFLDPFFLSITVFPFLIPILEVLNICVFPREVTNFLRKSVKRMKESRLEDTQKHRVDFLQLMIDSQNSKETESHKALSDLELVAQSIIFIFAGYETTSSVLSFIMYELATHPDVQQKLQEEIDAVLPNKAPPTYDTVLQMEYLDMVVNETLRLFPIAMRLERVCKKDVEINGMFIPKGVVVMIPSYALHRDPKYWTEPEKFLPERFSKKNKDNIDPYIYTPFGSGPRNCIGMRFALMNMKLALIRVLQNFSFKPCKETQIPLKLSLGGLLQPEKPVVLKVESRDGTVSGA

80S Ribosome = assay: Binding affinity of [3H]PF-06446846 to human 80S ribosome
Rattus norvegicus [23] = assay: Toxicity in Crl:CD(SD) rat at 15 mg/kg/day, po daily via gavage for 14 days; type: organism-based; settings: in vivo, 336 h
Rattus norvegicus [24] = assay: Toxicity in Crl:CD(SD) rat assessed as decrease in monocytes at 50 mg/kg/day, po daily via gavage for 14 days measured on day 15 post last dose relative to control; type: organism-based; parameters: scale not given: the % may be the effect or the level left; settings: in vivo, 336 h
Cytochrome P450 2C9 = Cytochrome P450 2C9 (Homo sapiens, UniProt P11712); assay: Inhibition of CYP2C9 (unknown origin); type: ADME; how it was run: as §1
Cytochrome P450 2C9, sequence (P11712 whole entry): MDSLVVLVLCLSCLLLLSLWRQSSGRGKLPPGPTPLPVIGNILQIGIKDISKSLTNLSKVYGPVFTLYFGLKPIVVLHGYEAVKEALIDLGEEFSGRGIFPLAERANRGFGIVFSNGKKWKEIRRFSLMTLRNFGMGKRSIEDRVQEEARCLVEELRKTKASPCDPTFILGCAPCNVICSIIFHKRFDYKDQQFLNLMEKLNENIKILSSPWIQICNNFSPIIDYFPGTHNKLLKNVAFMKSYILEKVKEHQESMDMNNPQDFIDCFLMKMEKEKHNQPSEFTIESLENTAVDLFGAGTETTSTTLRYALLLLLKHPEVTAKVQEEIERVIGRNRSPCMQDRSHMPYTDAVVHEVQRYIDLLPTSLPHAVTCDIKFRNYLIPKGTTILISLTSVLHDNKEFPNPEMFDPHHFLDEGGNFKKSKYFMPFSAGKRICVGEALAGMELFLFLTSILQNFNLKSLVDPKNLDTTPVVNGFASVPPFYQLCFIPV

O=C(c1ccc(-n2nnc3cccnc32)cc1)N(c1ncccc1Cl)[C@@H]1CCCNC1 showed an Activity (Rattus norvegicus [1]) of 100%, an Activity (Rattus norvegicus [2]) of 54.5% and a microsomal CLint [3] of 9.7 µL/min/mg. The Activity (Rattus norvegicus [4]) was “Toxic”, the Activity (Rattus norvegicus [5]) was 54% and the Activity (Rattus norvegicus [6]) was 52%. For the same molecule, the Activity (Rattus norvegicus [7]) was “Toxic”, the Cmax [8] was 1640 ng/mL and the microsomal CLint [9] was 18.2 µL/min/mg. The IC50 (Cytochrome P450 2D6) was over 30 µM, the Activity (Rattus norvegicus [10]) was 54% and the fraction unbound [11] was 0.2. It also gave an IC50 (Cytochrome P450 1A2) of over 30 µM, an IC50 (IEC-6) of over 20 µM and an IC50 [12] of 2700 nM. For the same molecule, the concentration [13] was 2420 nM, the Papp A→B [14] was 1.5 ×10⁻⁶ cm/s and the Activity (Rattus norvegicus [15]) was 58%. For the same molecule, the Papp [16] was 15 ×10⁻⁶ cm/s, the Activity (Rattus norvegicus [17]) was “Non-Toxic” and the Activity (Rattus norvegicus [18]) was 48%. It also gave a logD [19] of 0.8, an Activity (Rattus norvegicus [20]) of 58% and an Activity (Rattus norvegicus [21]) of 54%. For the same molecule, the Activity (Rattus norvegicus [22]) was 32.9%, the IC50 (Cytochrome P450 3A4) was over 30 µM and the Ki (80S Ribosome) was 7 µM. It also gave an NOAEL (Rattus norvegicus [23]) of 478 nM, an Activity (Rattus norvegicus [24]) of 63% and an IC50 (Cytochrome P450 2C9) of over 30 µM.
